Assay results: ChEMBL document CHEMBL1123812, “Pyrroloisoquinoline antidepressants. 2. In-depth exploration of structure-activity relationships” (J Med Chem, 1987)
pKi: −log10 of the molar value. Activity calls are given as the source filed them.

Key:
[1] = target: D(2) dopamine receptor (Rattus norvegicus) (UniProt P61169); test: Binding affinity towards dopamine receptor D2 at 1.0 uM concentration
Procedure, shortened: (§1)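 Rat brain crude synaptic membranes in 20 mM NaHEPES pH 7.5. Ligands: α1 cortex […] 0.4 nM, nonspecific with (-)-NE 100 μM, 30 min at 25 °C. […] D2 striatum [3H]spiperone 0.05 nM with (+)-butaclamol 1 μM, 45 min at 37 °C. S1 cortex [3H]5-HT 1 nM plus glutathione and MgCl2, with 5-HT 10 μM, 20 min at 37 °C. […] Samples filtered on GF/B and counted.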

[2] = target: Serotonin 2 (5-HT2) receptor (Rattus norvegicus) (UniProt P30994+P08909+P14842); test: Binding affinity towards 5-hydroxytryptamine 2 receptor at 1.0 uM concentration; type: protein assay; procedure, shortened: as §1
Mus musculus [3] = organism: Mus musculus; test: Antagonism of tetrabenazine (TBZ)-induced depression in mice measured for ptosis; type: functional; details: Mus musculus; read-out: ED50
Procedure, shortened: (§2)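 Nonfasted male Swiss Webster mice, 18–24 g, ten per dose level and in saline controls. Test compound given ip 30 min before tetrabenazine 32 mg/kg ip; dose expressed as free base. Motor activity and ptosis scored. Control response ≤90% corrected by Abbott's formula.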

[4] = target: T1, Adrenergic receptor alpha-1 (Rattus norvegicus, UniProt P15823+P23944+P43140); test: Binding affinity towards alpha-1 adrenergic receptor; type: protein assay
T1 sequence (P15823 whole entry): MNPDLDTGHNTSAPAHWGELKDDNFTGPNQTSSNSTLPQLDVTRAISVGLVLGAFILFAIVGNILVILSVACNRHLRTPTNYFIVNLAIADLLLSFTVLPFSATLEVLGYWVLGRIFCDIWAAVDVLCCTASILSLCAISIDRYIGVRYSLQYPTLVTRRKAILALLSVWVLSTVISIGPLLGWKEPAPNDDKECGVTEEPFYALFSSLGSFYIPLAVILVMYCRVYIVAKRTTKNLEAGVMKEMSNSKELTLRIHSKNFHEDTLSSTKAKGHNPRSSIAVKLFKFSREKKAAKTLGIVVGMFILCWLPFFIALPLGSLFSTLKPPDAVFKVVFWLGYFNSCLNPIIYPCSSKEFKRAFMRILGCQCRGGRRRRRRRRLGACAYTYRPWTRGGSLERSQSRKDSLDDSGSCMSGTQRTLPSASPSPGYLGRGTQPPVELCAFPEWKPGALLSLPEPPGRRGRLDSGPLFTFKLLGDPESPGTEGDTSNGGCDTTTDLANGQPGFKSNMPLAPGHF
T1 sequence (P23944 whole entry): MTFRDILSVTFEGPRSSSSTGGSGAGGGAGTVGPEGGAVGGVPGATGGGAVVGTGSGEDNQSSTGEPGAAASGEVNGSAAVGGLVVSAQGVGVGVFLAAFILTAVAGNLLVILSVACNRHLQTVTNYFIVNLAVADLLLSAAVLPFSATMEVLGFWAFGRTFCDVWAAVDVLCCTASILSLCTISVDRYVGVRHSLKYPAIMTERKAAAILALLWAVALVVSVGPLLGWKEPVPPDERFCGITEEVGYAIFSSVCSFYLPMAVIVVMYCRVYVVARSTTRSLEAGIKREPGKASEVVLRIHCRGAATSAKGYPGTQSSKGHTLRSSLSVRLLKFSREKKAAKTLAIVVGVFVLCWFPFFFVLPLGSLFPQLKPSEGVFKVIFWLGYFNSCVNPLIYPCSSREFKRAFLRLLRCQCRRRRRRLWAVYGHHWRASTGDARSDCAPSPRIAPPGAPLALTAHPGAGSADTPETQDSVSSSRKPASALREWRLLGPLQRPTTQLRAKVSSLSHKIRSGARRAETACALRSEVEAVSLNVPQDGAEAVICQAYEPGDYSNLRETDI
T1 sequence (P43140 whole entry): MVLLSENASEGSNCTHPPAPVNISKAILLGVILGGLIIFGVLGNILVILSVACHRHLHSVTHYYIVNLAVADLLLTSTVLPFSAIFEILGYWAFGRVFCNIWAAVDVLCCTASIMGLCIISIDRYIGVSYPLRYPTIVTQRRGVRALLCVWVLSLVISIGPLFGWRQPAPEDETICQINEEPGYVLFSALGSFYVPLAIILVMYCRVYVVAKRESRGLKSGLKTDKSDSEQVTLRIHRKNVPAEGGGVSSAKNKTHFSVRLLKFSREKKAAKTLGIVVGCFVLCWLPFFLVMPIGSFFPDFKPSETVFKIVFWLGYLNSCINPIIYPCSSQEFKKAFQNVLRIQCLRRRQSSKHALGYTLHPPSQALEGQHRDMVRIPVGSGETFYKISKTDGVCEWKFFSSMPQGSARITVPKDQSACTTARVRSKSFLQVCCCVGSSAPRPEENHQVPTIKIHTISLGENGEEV

[5] = target: Sodium-dependent serotonin transporter (Rattus norvegicus) (UniProt P31652); test: Inhibition of tritiated serotonin(5-HT) uptake at 0.1 uM concentration; type: functional
Procedure, shortened: (§3)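 Male Wistar rat brain synaptosomes (P2 fraction): hypothalamus for NE, striatum for DA, cerebral cortex for 5-HT. Buffer is Tris- or HEPES-buffered salt medium with glucose, ascorbate and nialamide, pH 7.4 at 37 °C. Preincubated 10 min at 37 °C with compound. Uptake started with [3H]NE 100–300 nM, [3H]DA 50–300 nM or [3H]5-HT 100–200 nM, incubated 3 min (DA) or 6–10 min (NE, 5-HT). Blanks held on ice. Filtered, counted by scintillation.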

[6] = target: Sodium-dependent dopamine transporter (Rattus norvegicus) (UniProt P23977); test: Inhibition of tritiated dopamine (DA) uptake at 0.1 uM concentration; type: functional; procedure, shortened: as §3
Rattus norvegicus = organism: Rattus norvegicus; test: Ability to inhibit the uptake of tritiated norepinephrine (NE) at 0.1 uM concentration; type: functional; procedure, shortened: as §3
Mus musculus [7] = organism: Mus musculus; test: Antagonism of tetrabenazine (TBZ)-induced depression measured in mice by motor activity; type: functional; details: Mus musculus; read-out: ED50; procedure, shortened: as §2
Mus musculus [8] = organism: Mus musculus; test: Gross behavioral effects ascertained in mice; W indicates weak stimulant or depressant activity of little significance.; type: functional, organism-based
Procedure, shortened: (§4)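 Male Swiss Webster mice, 18–24 g, three per dose, given ip doses of 1, 3, 10, 30, 100 and 300 mg/kg. Observed for gross behavior and held for 4 days. Scored as weak (W), stimulant (S), depressant (D) or convulsant (C).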

[9] = target: Serotonin 1 (5-HT1) receptor (Rattus norvegicus, UniProt P28564+P30940+P19327+P28565); test: Binding affinity towards serotonin S1 receptor; type: protein assay; procedure, shortened: as §1
[10] = target: Sodium-dependent dopamine transporter (Rattus norvegicus, UniProt P23977); test: Inhibition of the uptake of tritiated dopamine (DA) in rat synaptosomes; type: subcellular, Brain
[11] = target: Sodium-dependent serotonin transporter (Rattus norvegicus) (UniProt P31652); test: Ability to inhibit the uptake of [3H]- serotonin(5-HT) 0.1 uM concentration at rat brain synaptosomes; type: functional, subcellular; procedure, shortened: as §3
[12] = target: Serotonin 1 (5-HT1) receptor (Rattus norvegicus) (UniProt P28564+P30940+P19327+P28565); test: Binding affinity towards serotonin S1 receptor at 1.0 uM; type: protein assay; procedure, shortened: as §1
[13] = target: Norepinephrine transporter (Rattus norvegicus) (UniProt Q9WTR4); test: Ability to inhibit the uptake of [3H]norepinephrine (NE) 0.1 uM concentration at rat brain synaptosomes; type: functional, subcellular; procedure, shortened: as §3
[14] = target: Adrenergic receptor alpha-1 (Rattus norvegicus) (UniProt P15823+P23944+P43140); test: Binding affinity towards alpha-1 adrenergic receptor at 1.0 uM concentration; type: protein assay; procedure, shortened: as §1
[15] = target: Sodium-dependent dopamine transporter (Rattus norvegicus) (UniProt P23977); test: Ability to inhibit the uptake of [3H]dopamine (DA) 0.1 uM concentration at rat brain synaptosomes; type: functional, subcellular; procedure, shortened: as §3
[16] = target: Serotonin 2 (5-HT2) receptor (Rattus norvegicus, UniProt P30994+P08909+P14842); test: Binding affinity towards 5-hydroxytryptamine 2 receptor; type: protein assay
[17] = target: Norepinephrine transporter (Rattus norvegicus, UniProt Q9WTR4); test: Inhibition of uptake of tritiated norepinephrine (NE) in rat synaptosomes; type: subcellular, Brain
[18] = target: Adrenergic receptor alpha-2 (Rattus norvegicus) (UniProt P22086+P19328+P22909); test: Binding affinity towards alpha-2 adrenergic receptor at 1.0 uM concentration; type: protein assay
[19] = target: Muscarinic acetylcholine receptor (Rattus norvegicus) (UniProt P08482+P08483+P08485+P08911+P10980); test: Binding affinity towards Muscarinic acetylcholine receptor at 1.0 uM concentration; type: protein assay
Mus musculus [20] = organism: Mus musculus; test: Gross behavioral effects ascertained in mice; S indicates significant stimulant properties.; type: functional, organism-based; procedure, shortened: as §4
Mus musculus [21] = test: Ability to antagonise intraperitoneal dose; inactive (<10% antagonism) at 30 mg/kg is represented as I-30.; type: functional, organism-based; set-up: dose 30 mg/kg; procedure, shortened: as §2
Mus musculus [22] = test: Ability to antagonise intraperitoneal dose; inactive (<10% antagonism) at 30 mgjkg is represented as I-30.; type: functional, organism-based; procedure, shortened: as §2

Chain of Serotonin 2 (5-HT2) receptor (Rattus norvegicus) (P08909 whole entry, looked up): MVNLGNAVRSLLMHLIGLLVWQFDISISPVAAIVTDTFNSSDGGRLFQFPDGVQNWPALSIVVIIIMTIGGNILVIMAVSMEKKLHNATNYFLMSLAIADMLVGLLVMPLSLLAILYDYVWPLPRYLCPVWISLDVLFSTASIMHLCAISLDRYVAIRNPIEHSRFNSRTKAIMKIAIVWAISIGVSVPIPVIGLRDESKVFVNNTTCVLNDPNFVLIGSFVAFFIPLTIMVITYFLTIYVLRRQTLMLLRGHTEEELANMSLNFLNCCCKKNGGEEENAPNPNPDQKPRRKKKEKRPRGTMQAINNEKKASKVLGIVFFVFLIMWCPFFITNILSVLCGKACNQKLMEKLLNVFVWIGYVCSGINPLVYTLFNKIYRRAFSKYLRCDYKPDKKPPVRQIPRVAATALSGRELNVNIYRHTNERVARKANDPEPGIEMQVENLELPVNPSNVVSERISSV
Chain of Serotonin 2 (5-HT2) receptor (Rattus norvegicus) (P14842 whole entry, looked up): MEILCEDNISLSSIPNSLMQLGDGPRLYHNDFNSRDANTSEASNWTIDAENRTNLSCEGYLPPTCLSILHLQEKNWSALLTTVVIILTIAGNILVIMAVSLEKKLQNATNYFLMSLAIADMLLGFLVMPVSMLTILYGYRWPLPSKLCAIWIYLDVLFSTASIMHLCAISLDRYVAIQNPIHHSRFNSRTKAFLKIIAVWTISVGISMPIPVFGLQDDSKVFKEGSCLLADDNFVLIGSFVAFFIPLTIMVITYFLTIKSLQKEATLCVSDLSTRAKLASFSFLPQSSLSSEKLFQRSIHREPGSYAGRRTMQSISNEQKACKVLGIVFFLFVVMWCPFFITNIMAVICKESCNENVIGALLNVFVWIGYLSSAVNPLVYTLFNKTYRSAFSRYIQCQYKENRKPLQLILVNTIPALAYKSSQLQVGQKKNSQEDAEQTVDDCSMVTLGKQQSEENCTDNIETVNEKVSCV
Chain of Serotonin 2 (5-HT2) receptor (Rattus norvegicus) (P30994 whole entry, looked up): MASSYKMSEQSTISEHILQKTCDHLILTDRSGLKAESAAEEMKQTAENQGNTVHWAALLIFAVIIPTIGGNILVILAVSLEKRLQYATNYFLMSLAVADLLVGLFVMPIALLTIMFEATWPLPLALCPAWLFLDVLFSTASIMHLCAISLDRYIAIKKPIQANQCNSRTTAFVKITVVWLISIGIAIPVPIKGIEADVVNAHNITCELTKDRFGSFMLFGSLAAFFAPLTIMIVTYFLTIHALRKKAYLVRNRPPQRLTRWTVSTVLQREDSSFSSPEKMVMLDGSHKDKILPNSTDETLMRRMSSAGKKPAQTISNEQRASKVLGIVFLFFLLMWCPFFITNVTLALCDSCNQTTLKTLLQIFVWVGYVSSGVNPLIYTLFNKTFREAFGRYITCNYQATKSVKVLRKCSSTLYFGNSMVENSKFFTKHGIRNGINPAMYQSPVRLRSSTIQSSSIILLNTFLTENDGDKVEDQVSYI
Chain of D(2) dopamine receptor (Rattus norvegicus) (P61169 whole entry): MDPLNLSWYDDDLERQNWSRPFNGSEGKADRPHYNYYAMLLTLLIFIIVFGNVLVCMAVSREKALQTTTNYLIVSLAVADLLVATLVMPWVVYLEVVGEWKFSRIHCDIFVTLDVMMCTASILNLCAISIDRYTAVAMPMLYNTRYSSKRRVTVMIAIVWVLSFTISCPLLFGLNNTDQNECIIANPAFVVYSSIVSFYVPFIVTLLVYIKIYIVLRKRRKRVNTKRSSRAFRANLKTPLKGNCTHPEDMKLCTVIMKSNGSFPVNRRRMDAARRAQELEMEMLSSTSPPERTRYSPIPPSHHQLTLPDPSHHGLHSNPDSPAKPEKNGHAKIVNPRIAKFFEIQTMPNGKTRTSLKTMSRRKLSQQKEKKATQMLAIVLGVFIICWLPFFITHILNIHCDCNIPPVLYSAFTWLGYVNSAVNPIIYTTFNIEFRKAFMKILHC
Chain of Sodium-dependent dopamine transporter (P23977 whole entry): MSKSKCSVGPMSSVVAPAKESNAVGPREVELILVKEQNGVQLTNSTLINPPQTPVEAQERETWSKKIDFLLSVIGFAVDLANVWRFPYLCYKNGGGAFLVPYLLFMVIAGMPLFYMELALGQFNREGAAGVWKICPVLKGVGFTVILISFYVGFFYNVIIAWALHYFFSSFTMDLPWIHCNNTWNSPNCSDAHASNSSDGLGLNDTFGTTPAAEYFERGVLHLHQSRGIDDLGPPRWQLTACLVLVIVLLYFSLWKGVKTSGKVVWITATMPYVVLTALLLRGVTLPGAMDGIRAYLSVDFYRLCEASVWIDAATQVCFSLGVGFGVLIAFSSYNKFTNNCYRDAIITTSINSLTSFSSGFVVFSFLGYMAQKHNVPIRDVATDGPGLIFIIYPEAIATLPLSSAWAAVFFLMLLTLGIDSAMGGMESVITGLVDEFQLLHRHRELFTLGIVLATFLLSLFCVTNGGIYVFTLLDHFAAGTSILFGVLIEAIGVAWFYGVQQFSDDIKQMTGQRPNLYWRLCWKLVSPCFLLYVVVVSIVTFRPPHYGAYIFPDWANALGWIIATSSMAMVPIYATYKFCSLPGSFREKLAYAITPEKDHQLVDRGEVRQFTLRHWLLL
Chain of Sodium-dependent dopamine transporter (Rattus norvegicus) (P23977 whole entry): as above
Chain of Sodium-dependent serotonin transporter (Rattus norvegicus) (P31652 whole entry): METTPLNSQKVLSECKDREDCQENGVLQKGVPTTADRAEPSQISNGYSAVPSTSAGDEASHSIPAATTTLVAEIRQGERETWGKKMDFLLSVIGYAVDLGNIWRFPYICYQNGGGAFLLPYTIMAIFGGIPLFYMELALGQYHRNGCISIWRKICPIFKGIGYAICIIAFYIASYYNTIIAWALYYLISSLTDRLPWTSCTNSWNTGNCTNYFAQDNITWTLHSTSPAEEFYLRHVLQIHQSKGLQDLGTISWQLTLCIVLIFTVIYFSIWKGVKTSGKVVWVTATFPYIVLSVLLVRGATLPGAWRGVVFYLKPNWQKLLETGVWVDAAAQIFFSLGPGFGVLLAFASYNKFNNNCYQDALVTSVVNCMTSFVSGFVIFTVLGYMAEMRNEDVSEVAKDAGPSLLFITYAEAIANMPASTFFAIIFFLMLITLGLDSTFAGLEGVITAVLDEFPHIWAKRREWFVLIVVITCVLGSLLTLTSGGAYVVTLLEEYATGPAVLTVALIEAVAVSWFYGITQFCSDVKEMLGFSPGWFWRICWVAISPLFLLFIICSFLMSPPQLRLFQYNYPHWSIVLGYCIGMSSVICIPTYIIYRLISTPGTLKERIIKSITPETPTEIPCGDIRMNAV
Chain of Norepinephrine transporter (Rattus norvegicus) (Q9WTR4 as listed by the source): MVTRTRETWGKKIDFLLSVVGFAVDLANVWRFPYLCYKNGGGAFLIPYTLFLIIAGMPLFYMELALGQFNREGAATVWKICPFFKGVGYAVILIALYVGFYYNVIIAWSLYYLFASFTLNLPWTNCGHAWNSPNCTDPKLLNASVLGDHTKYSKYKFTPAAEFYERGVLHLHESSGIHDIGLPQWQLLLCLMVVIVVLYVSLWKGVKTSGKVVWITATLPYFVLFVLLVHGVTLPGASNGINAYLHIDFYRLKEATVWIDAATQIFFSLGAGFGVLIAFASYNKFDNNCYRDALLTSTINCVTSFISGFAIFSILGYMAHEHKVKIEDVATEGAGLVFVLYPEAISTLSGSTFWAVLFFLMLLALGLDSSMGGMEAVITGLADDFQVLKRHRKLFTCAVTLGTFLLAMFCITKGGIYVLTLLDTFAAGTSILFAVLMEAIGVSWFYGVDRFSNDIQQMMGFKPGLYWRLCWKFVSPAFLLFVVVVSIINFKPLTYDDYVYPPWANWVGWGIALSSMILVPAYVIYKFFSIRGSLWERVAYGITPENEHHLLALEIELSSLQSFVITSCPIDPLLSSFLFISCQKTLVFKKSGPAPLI
Chain of Norepinephrine transporter (Q9WTR4 whole entry): as the sequence (Q9WTR4 as listed by the source) above

Compound	inhibition [1]	inhibition [2]	ED50 (Mus musculus [3])	ED50 (Mus musculus [7])	behavior (Mus musculus [8])	pKi [10]	inhibition [12]	inhibition [14]	inhibition [18]	also measured
Br.Clc1ccccc1[C@@H]1CN2CCC[C@H]2c2ccccc21	54%	10%	2.5 mg/kg	> 30 mg/kg	Partial stimulant					Ki [4]: 41 nM; inhibition [5]: 19%; inhibition [6]: 9%; Inhibition (Rattus norvegicus): 41%
Br.Clc1ccccc1[C@@H]1CN2CCC[C@@H]2c2ccccc21 (stereo in doubt; (-)-24b)						6.11				Ki [9]: 2700 nM; Ki [4]: 620 nM
Br.Nc1ccc([C@@H]2CN3CCC[C@H]3c3ccccc32)cc1	16%		0.2 mg/kg	1 mg/kg			36%	69%		inhibition [11]: 17%; inhibition [13]: 89%; inhibition [15]: 77%; Ki [16]: 29 nM
Br.COc1ccc([C@@H]2CN3CCC[C@@H]3c3ccccc32)cc1OC	-1%		0.13 mg/kg	2 mg/kg	Partial stimulant	7.14		58%	15%	pKi [17]: 8.47; inhibition [19]: -1%
Clc1ccc([C@@H]2CN3CCC[C@@H]3c3cc(Cl)ccc32)cc1	55%		~4 mg/kg	37.4 mg/kg	Partial stimulant	8.49	11%	20%	10%	pKi [17]: 8.49
Br.Clc1ccc([C@@H]2CN3CCC[C@@H]3c3ccccc32)cc1	35%	59%	0.34 mg/kg	0.55 mg/kg				61%	35%	behavior (Mus musculus [20]): Stimulant; inhibition [19]: 0%
CSc1ccc([C@@H]2CN3CCC[C@@H]3c3ccccc32)cc1 (stereo in doubt; (+)-48b)							31%			
c1ccc(C[C@H]2CN3CCC[C@H]3c3ccccc32)cc1										inhibition [11]: 32%; ED50 (Mus musculus [21]): inactive; inhibition [13]: 69%; ED50 (Mus musculus [22]): inactive; inhibition [15]: 19%
CN1CCc2cc(Cl)c(O)cc2[C@@H](c2ccccc2)C1 [SCH-23390]	53%						75%	65%		Ki [16]: 13 nM
c1ccc([C@@H]2CN3CCC[C@@H]3c3ccccc32)cc1 (stereo in doubt; (-)-7b)	14%	58%			Partial stimulant					
